pIC50: −log10 of the molar value. Non-standard residues stand in square brackets, D forms with d. Residues, ends and D or L forms follow the SMILES beside them. ξ: configuration not given here. Met(O) = CS(=O)CC[C@H](N)C(=O)O; ξA = CC(N)C(=O)O; Sar = CNCC(=O)O
Experiments:
[1] = molecular target: Mu-type opioid receptor (Cavia porcellus) (UniProt P97266); assay: Relative potency with respect to morphine was evaluated for mu-receptor of guinea pig brain
Mus musculus [2] = assay: Relative potency was determined for the compound with respect to morphine activity (1) after subcutaneous administration; format: functional
Mu-type opioid receptor = Mu-type opioid receptor (Cavia porcellus, UniProt P97266); assay: Evaluated for the inhibition of [3H]DAGO binding to mu-receptor of guinea pig brain
Mu-type opioid receptor, sequence (P97266 whole entry): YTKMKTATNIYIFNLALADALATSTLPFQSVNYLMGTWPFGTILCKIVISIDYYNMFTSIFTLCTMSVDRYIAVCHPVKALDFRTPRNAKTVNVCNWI
Summary of the method: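 Male guinea pig brain minus cerebellum, homogenized in 50 mM Tris (pH 7.4), preincubated 37 °C for 45 min; 18 mg tissue per tube. [3H]DAGO 0.6 nM, 40 min at 25 °C, then GF/B filtration. Nonspecific binding defined with […] bremazocine. Six or more concentrations, each in triplicate; IC50 by probit analysis.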

Mus musculus [3] = assay: Relative potency was determined for the compound with respect to morphine activity (1) after icv administration; format: functional
Mus musculus [4] = assay: The compound was evaluated for the analgesic activity by tail-flick test after subcutaneous administration of compound in mouse; value ranges from 0.48-1.51; format: functional; settings: sc
Mus musculus [5] = assay: The compound was evaluated for the analgesic activity by tail-flick test after icv administration of compound in mouse; value ranges from […]-[…]; format: functional
[6] = molecular target: Kappa-type opioid receptor (Cavia porcellus, UniProt P41144); assay: Evaluated for the inhibition of [3H]EKC binding to Opioid receptor kappa 1 of guinea pig brain
Kappa-type opioid receptor, sequence (P41144 whole entry): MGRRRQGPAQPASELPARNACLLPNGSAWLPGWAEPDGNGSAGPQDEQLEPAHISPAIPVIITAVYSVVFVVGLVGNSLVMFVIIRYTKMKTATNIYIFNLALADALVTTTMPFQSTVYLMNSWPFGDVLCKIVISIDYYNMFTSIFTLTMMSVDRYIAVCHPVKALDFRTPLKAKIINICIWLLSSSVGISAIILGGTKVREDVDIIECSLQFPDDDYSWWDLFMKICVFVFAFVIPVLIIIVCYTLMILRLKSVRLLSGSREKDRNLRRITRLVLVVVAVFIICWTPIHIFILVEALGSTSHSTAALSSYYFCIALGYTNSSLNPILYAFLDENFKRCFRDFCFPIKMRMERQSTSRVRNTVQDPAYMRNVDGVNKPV

Mus musculus [7] = assay: The compound was evaluated for the analgesic activity by tail-flick test after icv administration of compound in mouse; value ranges from 0.51-9.7; format: functional
Mus musculus [8] = assay: The compound was evaluated for the analgesic activity by tail-flick test after subcutaneous administration of compound in mouse; value ranges from 0.31-1.09; format: functional; settings: sc
Mus musculus [9] = assay: The compound was evaluated for the analgesic activity by tail-flick test after subcutaneous administration of compound in mouse; value ranges from 1.40-4.89; format: functional; settings: sc
Mus musculus [10] = assay: The compound was evaluated for the analgesic activity by tail-flick test after icv administration of compound in mouse; value ranges from 11.8-23; format: functional
Mus musculus [11] = assay: The compound was evaluated for the analgesic activity by tail-flick test after icv administration of compound in mouse; value ranges from 1.35-3.36; format: functional
Mus musculus [12] = assay: The compound was evaluated for the analgesic activity by tail-flick test after subcutaneous administration of compound in mouse; value ranges from 0.54-0.83; format: functional; settings: sc
Mus musculus [13] = assay: The compound was evaluated for the analgesic activity by tail-flick test after icv administration of compound in mouse; value ranges from 12.6-41.7; format: functional
Mus musculus [14] = assay: The compound was evaluated for the analgesic activity by tail-flick test after subcutaneous administration in mouse; value ranges from 2.69-17.0; format: functional; settings: sc
Mus musculus [15] = assay: The compound was evaluated for the analgesic activity by tail-flick test after subcutaneous administration of compound in mouse; value ranges from 2.60-17.0; format: functional; settings: sc
Mus musculus [16] = assay: The compound was evaluated for the analgesic activity by tail-flick test after icv administration of compound in mouse; value ranges from 5.5-16.3; format: functional
Mus musculus [17] = assay: The compound was evaluated for the analgesic activity by tail-flick test after icv administration of compound in mouse; value ranges from 2.8-12.6; format: functional
Mus musculus [18] = assay: The compound was evaluated for the analgesic activity by tail-flick test after subcutaneous administration of compound in mouse; value ranges from 0.28-0.80; format: functional; settings: sc
Mus musculus [19] = assay: The compound was evaluated for the analgesic activity by tail-flick test after subcutaneous administration of compound in mouse; value ranges from 2.51-17.4; format: functional; settings: sc
Mus musculus [20] = assay: The compound was evaluated for the analgesic activity by tail-flick test after icv administration of compound in mouse; value ranges from 34-72; format: functional
Mus musculus [21] = assay: The compound was evaluated for the analgesic activity by tail-flick test after icv administration of compound in mouse; value ranges from 31-85; format: functional
Mus musculus [22] = assay: The compound was evaluated for the analgesic activity by tail-flick test after subcutaneous administration of compound in mouse; value ranges from 2.92-8.75; format: functional; settings: sc
Mus musculus [23] = assay: The compound was evaluated for the analgesic activity by tail-flick test after icv administration of compound in mouse; value ranges from 27-40.8; format: functional
Mus musculus [24] = assay: The compound was evaluated for the analgesic activity by tail-flick test after subcutaneous administration of compound in mouse; value ranges from 2.64-10.0; format: functional; settings: sc
Mus musculus [25] = assay: The compound was evaluated for the analgesic activity by tail-flick test after subcutaneous administration of compound in mouse; value ranges from 0.21-1.06; format: functional; settings: sc
Mus musculus [26] = assay: The compound was evaluated for the analgesic activity by tail-flick test after icv administration of compound in mouse; value ranges from 6.1-11.4; format: functional
Mus musculus [27] = assay: The compound was evaluated for the analgesic activity by tail-flick test after subcutaneous administration of compound in mouse; value ranges from 3.48-14.95; format: functional; settings: sc
Mus musculus [28] = assay: The compound was evaluated for the analgesic activity by tail-flick test after icv administration of compound in mouse; value ranges from 14.8-58; format: functional
Mus musculus [29] = assay: The compound was evaluated for the analgesic activity by tail-flick test after subcutaneous administration of compound in mouse; value ranges from 26.7-99.1; format: functional; settings: sc
Mus musculus [30] = assay: The compound was evaluated for the analgesic activity by tail-flick test after icv administration of compound in mouse; value ranges from 46.4-120; format: functional
Mus musculus [31] = assay: The compound was evaluated for the analgesic activity by tail-flick test after icv administration of compound in mouse; value ranges from 6.6-27.1; format: functional
Summary of the method: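 Swiss-Webster mice (23-25 g), tail immersed in 55 °C water, reaction time read before and at various times after icv dosing in saline (4 µL); 10 s cutoff. % analgesia = [(T − T0)/(10 − T0)] × 100. At least four doses, at least eight mice per dose; ED50 estimated at time of peak activity. Opioid specificity checked by naloxone pretreatment (0.5-1 mg/kg sc).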

Mus musculus [32] = assay: The compound was evaluated for the analgesic activity by tail-flick test after icv administration of compound in mouse; value ranges from 2550-4200; format: functional
Mus musculus [33] = species: Mus musculus; assay: animal or person; settings: Tail, sc

Mu-type opioid receptor (Cavia porcellus), sequence (P97266 whole entry): as the sequence (P97266 whole entry) above

SMILES	Relative potency [1]	Relative potency (Mus musculus [2])	pIC50 (Mu-type opioid receptor)	Relative potency (Mus musculus [3])	pIC50 [6]	also measured
COC(=O)CN(C)C(=O)[C@H](Cc1ccccc1)NC(=O)[C@H](CC[S+](C)[O-])NC(=O)[C@H](Cc1ccc(O)cc1)N=C(N)N (stereo not given in full)	0.17	14.4	7.64	81	< 5.00	ED50 (Mus musculus [4]): 0.75 µmol/kg; ED50 (Mus musculus [5]): 38.1 pmol/mouse
C[S+]([O-])CC[C@H](NC(=O)[C@H](Cc1ccc(O)cc1)N=C(N)N)C(=O)N[C@@H](Cc1ccccc1)C(=O)NCC(N)=O (stereo not given in full)	–	–	8.30	–	< 5.00	ED50 (Mus musculus [7]): 2 pmol/mouse; ED50 (Mus musculus [8]): 0.53 µmol/kg
COC(=O)CNC(=O)[C@H](Cc1ccccc1)NC(=O)[C@H](CC[S+](C)[O-])NC(=O)[C@H](Cc1ccc(O)cc1)N=C(N)N (stereo not given in full)	–	–	7.63	–	< 5.00	ED50 (Mus musculus [9]): 2.39 µmol/kg; ED50 (Mus musculus [10]): 15.5 pmol/mouse
C[C@H](NC(=O)[C@@H](N)Cc1ccc(O)cc1)C(=O)N[C@@H](Cc1ccccc1)C(=O)NCC(N)=O (H-YAFG-NH2)	0.11	–	–	–	–	–
C[S+]([O-])CC[C@H](NC(=O)[C@@H](N)Cc1ccc(O)cc1)C(=O)N[C@@H](Cc1ccccc1)C(=O)NCC(N)=O (stereo not given in full) (H-Y[Met(O)]FG-NH2)	–	–	8.20	–	< 5.00	ED50 (Mus musculus [11]): 2.01 pmol/mouse; ED50 (Mus musculus [12]): 0.66 µmol/kg
C[S+]([O-])CC[C@H](NC(=O)[C@@H](N)Cc1ccc(O)cc1)C(=O)N[C@@H](Cc1ccccc1)C(=O)NCC(=O)O (stereo not given in full) (H-Y[Met(O)]FG-OH)	–	–	7.21	–	< 5.00	ED50 (Mus musculus [13]): 20.5 pmol/mouse; ED50 (Mus musculus [14]): 4.64 µmol/kg
COC(=O)CNC(=O)[C@H](Cc1ccccc1)NC(=O)[C@H](CC[S+](C)[O-])NC(=O)[C@@H](N)Cc1ccc(O)cc1 (stereo not given in full) (H-Y[Met(O)]FG-OMe)	–	–	8.30	–	< 5.00	ED50 (Mus musculus [15]): 4.21 µmol/kg; ED50 (Mus musculus [16]): 10 pmol/mouse
CN(CC(N)=O)C(=O)[C@H](Cc1ccccc1)NC(=O)[C@H](CC[S+](C)[O-])NC(=O)[C@@H](N)Cc1ccc(O)cc1 (stereo not given in full) (H-Y[Met(O)]F[Sar]-NH2)	0.67	22.5	8.22	561	< 5.00	ED50 (Mus musculus [17]): 5.5 pmol/mouse; ED50 (Mus musculus [18]): 0.48 µmol/kg
CN(CC(=O)O)C(=O)[C@H](Cc1ccccc1)NC(=O)[C@H](CC[S+](C)[O-])NC(=O)[C@@H](N)Cc1ccc(O)cc1 (stereo not given in full) (H-Y[Met(O)]F[Sar]-OH)	0.05	2.3	7.11	67	< 5.00	ED50 (Mus musculus [19]): 4.63 µmol/kg; ED50 (Mus musculus [20]): 45.8 pmol/mouse
COC(=O)CN(C)C(=O)[C@H](Cc1ccccc1)NC(=O)[C@H](CC[S+](C)[O-])NC(=O)[C@@H](N)Cc1ccc(O)cc1 (stereo not given in full) (H-Y[Met(O)]F[Sar]-OMe)	0.67	2.7	8.22	64	< 5.00	ED50 (Mus musculus [21]): 47.9 pmol/mouse; ED50 (Mus musculus [22]): 4.05 µmol/kg
CC(NC(=O)[C@H](Cc1ccccc1)NC(=O)[C@H](CC[S+](C)[O-])NC(=O)[C@@H](N)Cc1ccc(O)cc1)C(N)=O (stereo not given in full) (H-Y[Met(O)]F[ξA]-NH2)	0.24	2.5	7.77	93	< 5.00	ED50 (Mus musculus [23]): 33 pmol/mouse; ED50 (Mus musculus [24]): 4.38 µmol/kg
CC(NC(=O)[C@H](Cc1ccccc1)NC(=O)[C@H](CC[S+](C)[O-])NC(=O)[C@@H](N)Cc1ccc(O)cc1)C(=O)O (stereo not given in full) (H-Y[Met(O)]F[ξA]-OH)	–	–	6.92	–	< 5.00	ED50 (Mus musculus [25]): 0.36 µmol/kg; ED50 (Mus musculus [26]): 8.4 pmol/mouse
COC(=O)C(C)NC(=O)[C@H](Cc1ccccc1)NC(=O)[C@H](CC[S+](C)[O-])NC(=O)[C@@H](N)Cc1ccc(O)cc1 (stereo not given in full) (H-Y[Met(O)]F[ξA]-OMe)	–	–	8.05	–	< 5.00	ED50 (Mus musculus [27]): 5.16 µmol/kg; ED50 (Mus musculus [28]): 18.2 pmol/mouse
C[C@@H](NC(=O)[C@@H](N)Cc1ccc(O)cc1)C(=O)N[C@@H](Cc1ccccc1)C(=O)NCC(N)=O (H-Y[dA]FG-NH2) [listing 1 of 2 here]	–	–	7.44	–	< 5.00	–
C[C@@H](NC(=O)[C@@H](N)Cc1ccc(O)cc1)C(=O)N[C@@H](Cc1ccccc1)C(=O)NCC(N)=O (H-Y[dA]FG-NH2) [listing 2 of 2 here]	–	0.2	–	45	–	ED50 (Mus musculus [29]): 60.3 µmol/kg; ED50 (Mus musculus [30]): 68.8 pmol/mouse
C[C@@H](NC(=O)[C@@H](N)Cc1ccc(O)cc1)C(=O)N[C@@H](Cc1ccccc1)C(=O)NCC(=O)N[C@@H](Cc1ccc(O)cc1)C(=O)N1CCC[C@H]1C(=O)N[C@@H](CO)C(N)=O [DERMORPHIN]	–	–	8.24	–	< 5.00	ED50 (Mus musculus [31]): 11.4 pmol/mouse
CN1CC[C@]23c4c5ccc(O)c4O[C@H]2[C@@H](O)C=C[C@H]3[C@H]1C5 [MORPHINE]	–	–	–	–	–	ED50 (Mus musculus [32]): 3090 pmol/mouse; ED50 (Mus musculus [33]): 10.8 µmol/kg

Source: ChEMBL document CHEMBL1123825, “Synthesis and activity profiles of new dermorphin-(1-4) peptide analogues” (J Med Chem, 1987)
